According to ChEMBL document CHEMBL3102698, “New highly toxic bile acids derived from deoxycholic acid, chenodeoxycholic acid and lithocholic acid” (Bioorg Med Chem, 2014):
Calls of active or inactive are those of the source. The calls are words filed in the database; no cut-off is given here.

Columns and labels:
[1] = Cytotoxicity against human HT1080 cells assessed as cell viability after 24 hrs by MTT assay; format: functional, cell-based; conditions: HT-1080, 24 h
Summary of the method: (§1)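 Cells grown to 70% confluence (Caco-2 seeded 8 × 10^3/well, HT1080 12 × 10^4/well), serum-starved 1 h, then exposed 24 h serum-free to 0.1-1000 µM (DMSO ≤0.5%). MTT 0.5 mg/mL added for 3 h at 37 °C; formazan dissolved in DMSO, OD read at 540 nm. Viability taken as % of untreated OD. IC50 fitted from eight concentration levels, at least three experiments in triplicate.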

Caco-2 [2] = test: Cytotoxicity against human Caco2 cells assessed as cell viability after 24 hrs by MTT assay; format: functional, cell-based; conditions: Caco-2, 24 h; summary of the method: as §1
Caco-2 [3] = test: Cytotoxicity against human Caco2 cells assessed as cell viability at 10 uM after 24 hrs by MTT assay in presence of antioxidant N-acetyl cysteine; format: functional, cell-based
Summary of the method: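 MTT viability run on Caco-2 with and without 1 mM N-acetyl cysteine co-incubation. Compounds at 10 µM, natural bile acids at 100 µM, 24 h serum-free after 1 h serum starvation. MTT 0.5 mg/mL for 3 h at 37 °C, then DMSO solubilisation and OD at 540 nm, expressed as % of untreated; n = 3.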

Caco-2 [4] = test: Induction of ROS production in human Caco2 cells at 10 uM after 0.5 to 24 hrs by 2',7'-dichlorfluorescein-diacetate staining-based fluorescence assay; format: functional, cell-based
Summary of the method: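 Caco-2 at 70-80% confluence exposed in serum-free medium for 30 min or 24 h (compounds 10 µM, natural bile acids 100 µM). Medium then replaced with 100 µM 2',7'-dichlorofluorescein diacetate for 30 min at 37 °C, cells washed with PBS, fluorescence read at ex 490/em 530 nm. Signal expressed relative to vehicle and corrected for MTT viability; n = 3.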

Caco-2 [5] = test: Induction of apoptosis in human Caco2 cells at 3.125 to 100 uM after 24 hrs by annexin V-FITC/propidium iodide staining-based flow cytometric analysis; format: functional, cell-based
Summary of the method: (§2)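 Caco-2 or HT1080 grown to 80% confluence, then treated 24 h in serum-free medium (vehicle controls run in parallel) at seven concentrations. Cells collected, washed and resuspended in binding buffer, stained with annexin V-FITC plus propidium iodide for 15 min at rt in the dark, and analysed within 5 min. Quadrants scored: annexin+/PI− early apoptotic, double-positive late apoptotic, PI+ only dead.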

HT-1080 [6] = test: Induction of apoptosis in human HT1080 cells at 3.125 to 100 uM after 24 hrs by annexin V-FITC/propidium iodide staining-based flow cytometric analysis; format: functional, cell-based; summary of the method: as §2
[7] = Cytotoxicity against human HET-1A cells; format: cell-based
Caco-2 [8] = test: Cytotoxicity against human Caco2 cells assessed as cell viability at 50 uM after 24 hrs by MTT assay relative to control; format: functional; conditions: Caco-2, 24 h, read-out: Activity
HT-1080 [9] = test: Induction of necrosis in human HT1080 cells at 3.125 to 100 uM after 24 hrs by annexin V-FITC/propidium iodide staining-based flow cytometric analysis; format: functional, cell-based; summary of the method: as §2
Caco-2 [10] = test: Induction of necrosis in human Caco2 cells at 50 to 100 uM after 24 hrs by annexin V-FITC/propidium iodide staining-based flow cytometric analysis; format: functional, cell-based
Summary of the method: (§3)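 Cells grown to 80% confluence, exposed 24 h in serum-free medium, with vehicle-only controls. Harvested cells washed and resuspended in binding buffer, then stained with annexin V-FITC and propidium iodide 15 min at rt in the dark. Read by flow cytometry within 5 min. Annexin V−/PI+ cells scored necrotic and annexin V+ cells apoptotic; quadrant percentages reported.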

Caco-2 [11] = test: Cytotoxicity against human Caco2 cells assessed as cell viability at 100 uM after 24 hrs by MTT assay in presence of antioxidant N-acetyl cysteine; format: functional, cell-based
Summary of the method: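 Caco-2 grown to 70% confluence, serum-starved 1 h, then treated 24 h serum-free with compound plus 1 mM NAC; DMSO vehicle at most 0.5%. MTT 0.5 mg/mL for 3 h at 37 °C, formazan dissolved in DMSO, OD 540 nm. Viability expressed as % of untreated cells; n = 3.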

HT-1080 [12] = test: Induction of necrosis in human HT1080 cells at 50 to 100 uM after 24 hrs by annexin V-FITC/propidium iodide staining-based flow cytometric analysis; format: functional, cell-based; summary of the method: as §3
Caco-2 [13] = test: Induction of necrosis in human Caco2 cells up to 500 uM after 24 hrs by annexin V-FITC/propidium iodide staining-based flow cytometric analysis; format: functional, cell-based; summary of the method: as §3
HT-1080 [14] = test: Induction of necrosis in human HT1080 cells up to 500 uM after 24 hrs by annexin V-FITC/propidium iodide staining-based flow cytometric analysis; format: functional, cell-based; summary of the method: as §3

In the case of `C[C@H](CCC(=O)NC1CCCCC1)[C@H]1CC[C@H]2[C@@H]3CC[C@@H]4C[C@@H](N=[N+]=[N-])CC[C@]4(C)[C@H]3CC[C@]12C`, the IC50 [1] is reported as > 1000 µM and the IC50 (Caco-2 [2]) is reported as > 1000 µM.
With `C[C@H](CCC(=O)NC1CC1)[C@H]1CC[C@H]2C3=CC[C@@H]4C[C@H](O)CC[C@]4(C)[C@H]3CC[C@]12C` the IC50 (Caco-2 [2]) was 9.5 µM.
In the case of `C[C@H](CCC(=O)NC1CC1)[C@H]1CC[C@H]2[C@@H]3[C@H](O)C[C@@H]4C[C@@H](N=[N+]=[N-])CC[C@]4(C)[C@H]3CC[C@]12C`, the Activity (Caco-2 [3]) is reported as “inactive”, the Activity (Caco-2 [4]) is reported as “Active” and the IC50 [1] is reported as 3.2 µM. The IC50 (Caco-2 [2]) was 7.6 µM.
With `C[C@H](CCC(=O)O)[C@H]1CC[C@H]2C3=CC[C@@H]4C[C@H](O)CC[C@]4(C)[C@H]3CC[C@]12C` the IC50 (Caco-2 [2]) was > 100 µM.
With `C[C@H](CCC(=O)O)[C@H]1CC[C@H]2[C@@H]3CC[C@@H]4C[C@@H](N=[N+]=[N-])CC[C@]4(C)[C@H]3CC[C@]12C` the Activity (Caco-2 [5]) was “Active”, the Activity (HT-1080 [6]) was “Active” and the IC50 [1] was 21.3 µM. For the same compound, the IC50 (Caco-2 [2]) was > 250 µM.
In the case of `C[C@H](CCC(N)=O)[C@H]1CC[C@H]2C3=CC[C@@H]4C[C@H](O)CC[C@]4(C)[C@H]3CC[C@]12C`, the IC50 (Caco-2 [2]) is reported as > 100 µM.
For `C[C@H](CCC(=O)O)[C@H]1CC[C@H]2[C@@H]3CC[C@@H]4C[C@@H](N=[N+]=[N-])CC[C@]4(C)[C@H]3C[C@H](O)[C@]12C`, the EC50 [7] was 97 µM.
With `C[C@H](CCC(=O)NCc1ccccc1)[C@H]1CC[C@H]2[C@@H]3CC[C@@H]4C[C@@H](N=[N+]=[N-])CC[C@]4(C)[C@H]3CC[C@]12C` the IC50 [1] was > 100 µM and the IC50 (Caco-2 [2]) was > 100 µM.
In the case of `C[C@H](CCC(N)=O)[C@H]1CC[C@H]2[C@@H]3CC[C@@H]4C[C@H](N=[N+]=[N-])CC[C@]4(C)[C@H]3C[C@H](O)[C@]12C`, the Activity (Caco-2 [3]) is reported as “inactive”, the Activity (Caco-2 [4]) is reported as “Active” and the IC50 [1] is reported as 10 µM. It also gave an IC50 (Caco-2 [2]) of 12.6 µM.
With `C[C@H](CCC(=O)NC1CC1)[C@H]1CC[C@H]2[C@@H]3CC[C@@H]4C[C@@H](N=[N+]=[N-])CC[C@]4(C)[C@H]3CC[C@]12C` the IC50 [1] was > 100 µM and the IC50 (Caco-2 [2]) was > 100 µM.
`CC(=O)O[C@@H]1C[C@@H]2C[C@@H](N=[N+]=[N-])CC[C@]2(C)[C@H]2CC[C@]3(C)[C@@H]([C@H](C)CCC(N)=O)CC[C@H]3[C@H]12` gave an IC50 (Caco-2 [2]) of 5.5 µM.
In the case of `CCCNC(=O)CC[C@@H](C)[C@H]1CC[C@H]2[C@@H]3CC[C@@H]4C[C@@H](N=[N+]=[N-])CC[C@]4(C)[C@H]3C[C@H](O)[C@]12C`, the Activity (Caco-2 [4]) is reported as “Active”, the IC50 [1] is reported as 6.3 µM and the viability at 50 µM (Caco-2 [8]) is reported as 60%.
In the case of `C[C@H](CCC(=O)NCc1ccccc1)[C@H]1CC[C@H]2[C@@H]3CC[C@@H]4C[C@@H](N=[N+]=[N-])CC[C@]4(C)[C@H]3C[C@H](O)[C@]12C`, the Activity (Caco-2 [4]) is reported as “Active”, the IC50 [1] is reported as > 500 µM and the IC50 (Caco-2 [2]) is reported as > 1000 µM.
`C[C@H](CCC(=O)O)[C@H]1CC[C@H]2[C@@H]3[C@H](O)C[C@@H]4C[C@H](N=[N+]=[N-])CC[C@]4(C)[C@H]3CC[C@]12C` gave an IC50 [1] of 26.2 µM and an IC50 (Caco-2 [2]) of 43.7 µM.
For `C[C@H](CCC(N)=O)[C@H]1CC[C@H]2[C@@H]3CC[C@@H]4C[C@@H](N=[N+]=[N-])CC[C@]4(C)[C@H]3CC[C@]12C`, the Activity (HT-1080 [9]) was “Active”, the IC50 [1] was 13.1 µM and the IC50 (Caco-2 [2]) was > 500 µM.
In the case of `C[C@H](CCC(=O)O)[C@H]1CC[C@H]2[C@@H]3CC[C@@H]4C[C@H](O)CC[C@]4(C)[C@H]3CC[C@]12C` [LITHOCHOLIC ACID], the Activity (Caco-2 [10]) is reported as “Active”, the Activity (Caco-2 [11]) is reported as “inactive” and the Activity (HT-1080 [12]) is reported as “Active”. It also gave an IC50 [1] of 23 µM and an IC50 (Caco-2 [2]) of 56 µM.
In the case of `C[C@H](CCC(=O)NC1CC1)[C@H]1CC[C@H]2[C@@H]3CC[C@@H]4C[C@@H](N=[N+]=[N-])CC[C@]4(C)[C@H]3C[C@H](O)[C@]12C`, the Activity (Caco-2 [3]) is reported as “inactive”, the Activity (HT-1080 [6]) is reported as “Active” and the IC50 [1] is reported as 1.9 µM. For the same compound, the IC50 (Caco-2 [2]) was 6.3 µM.
For `CCCNC(=O)CC[C@@H](C)[C@H]1CC[C@H]2[C@@H]3CC[C@@H]4C[C@@H](N=[N+]=[N-])CC[C@]4(C)[C@H]3CC[C@]12C`, the IC50 [1] was > 200 µM and the IC50 (Caco-2 [2]) was > 1000 µM.
Compound `C[C@H](CCC(N)=O)[C@H]1CC[C@H]2[C@@H]3CC[C@@H]4C[C@H](O)CC[C@]4(C)[C@H]3C[C@H](O)[C@]12C` has an EC50 [7] of 39 µM.
With `CC(=O)O[C@@H]1C[C@@H]2C[C@@H](N=[N+]=[N-])CC[C@]2(C)[C@H]2CC[C@]3(C)[C@@H]([C@H](C)CCC(=O)O)CC[C@H]3[C@H]12` the IC50 (Caco-2 [2]) was 15.6 µM.
In the case of `C[C@H](CCC(N)=O)[C@H]1CC[C@H]2[C@@H]3[C@H](O)C[C@@H]4C[C@@H](N=[N+]=[N-])CC[C@]4(C)[C@H]3CC[C@]12C`, the Activity (Caco-2 [3]) is reported as “inactive”, the Activity (Caco-2 [4]) is reported as “Active” and the IC50 [1] is reported as 6.9 µM. It also gave an IC50 (Caco-2 [2]) of 9.8 µM.
In the case of `CC(=O)O[C@@H]1C[C@@H]2C[C@@H](N=[N+]=[N-])CC[C@]2(C)[C@H]2CC[C@]3(C)[C@@H]([C@H](C)CCC(=O)NC4CC4)CC[C@H]3[C@H]12`, the IC50 (Caco-2 [2]) is reported as 6.2 µM.
For `C[C@H](CCC(=O)O)[C@H]1CC[C@H]2[C@@H]3[C@@H](O)C[C@@H]4C[C@H](O)CC[C@]4(C)[C@H]3CC[C@]12C`, the Activity (Caco-2 [11]) was “inactive”.
With `C[C@H](CCC(=O)O)[C@H]1CC[C@H]2[C@@H]3[C@H](O)C[C@@H]4C[C@H](O)CC[C@]4(C)[C@H]3CC[C@]12C` [CHENODIOL] the Activity (Caco-2 [13]) was “inactive”, the Activity (HT-1080 [14]) was “inactive” and the IC50 [1] was 130 µM. For the same compound, the IC50 (Caco-2 [2]) was 106 µM.
`C[C@H](CCC(N)=O)[C@H]1CC[C@H]2[C@@H]3CC[C@@H]4C[C@@H](N=[N+]=[N-])CC[C@]4(C)[C@H]3C[C@H](O)[C@]12C` gave an IC50 [1] of 3.6 µM and an IC50 (Caco-2 [2]) of 10.7 µM.
For `C[C@H](CCC(=O)NC1CCCCC1)[C@H]1CC[C@H]2[C@@H]3CC[C@@H]4C[C@@H](N=[N+]=[N-])CC[C@]4(C)[C@H]3C[C@H](O)[C@]12C`, the IC50 [1] was > 100 µM and the IC50 (Caco-2 [2]) was > 1000 µM.
For `C[C@H](CCC(=O)NC1CC1)[C@H]1CC[C@H]2[C@@H]3CC[C@@H]4C[C@H](N=[N+]=[N-])CC[C@]4(C)[C@H]3C[C@H](O)[C@]12C`, the Activity (Caco-2 [3]) was “inactive”, the IC50 [1] was 5.7 µM and the IC50 (Caco-2 [2]) was 2.3 µM.
Compound `C[C@H](CCC(=O)O)[C@H]1CC[C@H]2[C@@H]3[C@H](O)C[C@@H]4C[C@@H](N=[N+]=[N-])CC[C@]4(C)[C@H]3CC[C@]12C` has an IC50 [1] of 23.6 µM and an IC50 (Caco-2 [2]) of 40.3 µM.
